# Results: ChEMBL document CHEMBL1133173, “Isoxazolines as potent antagonists of the integrin alpha(v)beta(3)” (J Med Chem, 2000)
# Target: Integrin alpha-V/beta-3 (Homo sapiens, UniProt P05106+P06756)
# Assay: Inhibition of vitronectin receptor (alpha V beta 3), expressed on human 293 cells, binding to immobilized fibrinogen
# Type: cell-based, HEK293
# Summary of the method: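 Human 293 cells stably transfected with human β3 plus a lacZ reporter (293β3z clone). Cells at 10⁶ viable cells/mL in MCDB131/20 mM HEPES pH 7.0 with 0.2% DMSO are preincubated with compound for 15 min at 37 °C. They are then added at 10⁵ cells/well to glycine-purified human fibrinogen-coated, BSA-blocked wells for 1 h at 37 °C, 5% CO₂. Adherent cells are lysed and β-galactosidase is read by chemiluminescence against a purified enzyme standard curve. Nonspecific binding is defined with 1 μM of a reference antagonist.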
# Integrin alpha-V/beta-3, sequence (P05106 27-788 limits assumed): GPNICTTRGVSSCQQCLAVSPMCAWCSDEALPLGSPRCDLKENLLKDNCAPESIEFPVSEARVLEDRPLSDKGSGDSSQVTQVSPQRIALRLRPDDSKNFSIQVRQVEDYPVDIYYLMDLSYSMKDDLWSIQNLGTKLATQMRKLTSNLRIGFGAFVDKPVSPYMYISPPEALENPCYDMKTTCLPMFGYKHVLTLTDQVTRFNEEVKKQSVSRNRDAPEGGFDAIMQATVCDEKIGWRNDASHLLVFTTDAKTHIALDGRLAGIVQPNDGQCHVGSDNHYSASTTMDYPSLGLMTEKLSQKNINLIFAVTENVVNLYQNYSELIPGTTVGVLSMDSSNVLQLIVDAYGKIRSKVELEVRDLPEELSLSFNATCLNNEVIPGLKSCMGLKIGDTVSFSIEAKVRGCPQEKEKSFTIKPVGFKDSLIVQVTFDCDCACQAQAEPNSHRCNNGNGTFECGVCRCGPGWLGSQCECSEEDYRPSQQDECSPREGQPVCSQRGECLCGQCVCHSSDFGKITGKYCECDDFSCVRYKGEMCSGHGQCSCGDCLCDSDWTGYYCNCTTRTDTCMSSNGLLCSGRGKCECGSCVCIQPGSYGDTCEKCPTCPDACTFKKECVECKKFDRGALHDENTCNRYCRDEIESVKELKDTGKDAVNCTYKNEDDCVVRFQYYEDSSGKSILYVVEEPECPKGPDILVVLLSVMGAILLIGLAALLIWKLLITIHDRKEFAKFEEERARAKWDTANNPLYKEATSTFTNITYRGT
# Integrin alpha-V/beta-3, sequence (P06756 31-889 limits assumed): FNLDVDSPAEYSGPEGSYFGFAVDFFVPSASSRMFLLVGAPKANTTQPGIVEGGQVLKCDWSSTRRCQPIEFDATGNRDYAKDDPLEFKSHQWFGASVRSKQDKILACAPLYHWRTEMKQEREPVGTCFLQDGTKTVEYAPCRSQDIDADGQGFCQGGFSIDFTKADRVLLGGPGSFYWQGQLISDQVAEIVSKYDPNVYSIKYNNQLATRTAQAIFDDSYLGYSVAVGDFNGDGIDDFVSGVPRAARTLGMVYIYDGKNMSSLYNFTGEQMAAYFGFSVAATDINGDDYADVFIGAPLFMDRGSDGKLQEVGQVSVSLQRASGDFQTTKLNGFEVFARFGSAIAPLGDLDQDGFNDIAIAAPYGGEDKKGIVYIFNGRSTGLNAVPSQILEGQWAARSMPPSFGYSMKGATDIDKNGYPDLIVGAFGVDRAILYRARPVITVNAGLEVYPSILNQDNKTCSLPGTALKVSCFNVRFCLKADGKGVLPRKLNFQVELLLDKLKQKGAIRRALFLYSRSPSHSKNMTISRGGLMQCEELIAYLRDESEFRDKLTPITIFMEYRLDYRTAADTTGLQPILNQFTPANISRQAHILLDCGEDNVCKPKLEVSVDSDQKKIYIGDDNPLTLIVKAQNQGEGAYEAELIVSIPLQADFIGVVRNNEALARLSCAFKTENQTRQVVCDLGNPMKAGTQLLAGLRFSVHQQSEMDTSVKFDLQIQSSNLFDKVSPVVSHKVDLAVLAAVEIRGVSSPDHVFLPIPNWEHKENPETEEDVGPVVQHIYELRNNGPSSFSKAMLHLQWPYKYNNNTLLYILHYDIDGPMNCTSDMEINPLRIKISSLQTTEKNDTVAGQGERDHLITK
# Integrin alpha-V/beta-3, sequence (P06756 891-1048 limits assumed): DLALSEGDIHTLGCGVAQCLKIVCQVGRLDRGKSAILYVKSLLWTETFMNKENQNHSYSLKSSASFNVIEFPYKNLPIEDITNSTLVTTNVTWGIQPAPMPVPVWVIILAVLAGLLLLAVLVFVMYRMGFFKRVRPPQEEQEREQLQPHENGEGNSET
row,SMILES,IC50 [nM]
1,N[C@@H](CNC(=O)C1=NOC(CCCCNc2ncc[nH]2)C1)C(=O)O (stereo not given in full),> 1000
2,Cc1cc(C)c(S(=O)(=O)N[C@@H](CNC(=O)C2=NOC(CCNc3ncc[nH]3)C2)C(=O)O)c(C)c1 (stereo not given in full),106
3,O=C(NC[C@H](NS(=O)(=O)c1ccccc1)C(=O)O)C1=NOC(CCCCNc2ccccn2)C1 (stereo not given in full),81
4,Cc1cc(C)c(S(=O)(=O)N[C@@H](CNC(=O)C2=NOC(CCCc3cccc(N)n3)C2)C(=O)O)c(C)c1 (stereo not given in full),26
5,Cc1cccc(Cl)c1S(=O)(=O)N[C@@H](CNC(=O)C1=NOC(CCCCNc2ncc[nH]2)C1)C(=O)O (stereo not given in full),7.1
6,Cc1cc(C)c(S(=O)(=O)N[C@@H](CNC(=O)C2=NOC(CCNC(=O)Nc3ncc[nH]3)C2)C(=O)O)c(C)c1 (stereo not given in full),34
7,Cc1cc(C)c(S(=O)(=O)N[C@@H](CNC(=O)C2=NOC(CCCCNc3ccccn3)C2)C(=O)O)c(C)c1 (stereo not given in full),54
8,CN([C@@H](CNC(=O)C1=NOC(CCCCNc2ccccn2)C1)C(=O)O)S(=O)(=O)c1ccc(-c2ccccc2)cc1 (stereo not given in full),130
9,O=C(NC[C@H](NS(=O)(=O)c1ccc(-c2ccccc2)cc1)C(=O)O)C1=NOC(CCCCNc2ncc[nH]2)C1 (stereo not given in full),240
10,Cc1cc(C)c(S(=O)(=O)N[C@@H](CNC(=O)C2=NOC(CCCCNS(N)(=O)=O)C2)C(=O)O)c(C)c1 (stereo not given in full),> 1000
11,Cc1cc(C)c(S(=O)(=O)N[C@@H](CNC(=O)C2=NOC(CCCCNc3nccc4ccccc34)C2)C(=O)O)c(C)c1 (stereo not given in full),> 1000
12,Cc1cc(C)c(S(=O)(=O)N[C@@H](CNC(=O)C2=NOC(CCCCNc3ncc[nH]3)C2)C(=O)O)c(C)c1 (stereo not given in full),15
13,Cc1cc(C)c(S(=O)(=O)N[C@@H](CNC(=O)C2=NOC(CCCCNC(N)=O)C2)C(=O)O)c(C)c1 (stereo not given in full),> 1000
14,Cc1cc(-c2ccccc2)cc(C)c1S(=O)(=O)N[C@@H](CNC(=O)C1=NOC(CCCCNc2ccccn2)C1)C(=O)O (stereo not given in full),44
15,N=C(N)c1ccc(C2=NO[C@@H](CC(=O)NCCC(=O)O)C2)cc1,> 100000
16,Cc1cc(-c2ccccc2)cc(C)c1S(=O)(=O)N[C@@H](CNC(=O)C1=NOC(CCCCNc2ncc[nH]2)C1)C(=O)O (stereo not given in full),8.8
17,O=C(NC[C@H](NS(=O)(=O)c1c(Cl)cccc1Cl)C(=O)O)C1=NOC(CCCCNc2ncc[nH]2)C1 (stereo not given in full),18
18,Cc1cc(C)c(S(=O)(=O)N[C@@H](CNC(=O)C2=NOC(CCCC(=O)Nc3ncc[nH]3)C2)C(=O)O)c(C)c1 (stereo not given in full),31
19,Cc1noc(C)c1S(=O)(=O)N[C@@H](CNC(=O)C1=NOC(CCCCNc2ncc[nH]2)C1)C(=O)O (stereo not given in full),73
20,Cc1cc(C)c(S(=O)(=O)N[C@H](CNC(=O)C2=NOC(CCCCNc3ncc[nH]3)C2)C(=O)O)c(C)c1 (stereo not given in full),2800
21,Cc1cc(C)c(S(=O)(=O)N[C@@H](CNC(=O)C2=NOC(CCCCN=C(N)N)C2)C(=O)O)c(C)c1 (stereo not given in full),169
22,O=C(NC[C@H](NS(=O)(=O)c1c(Cl)cc(-c2ccccc2)cc1Cl)C(=O)O)C1=NOC(CCCCNc2ncc[nH]2)C1 (stereo not given in full),4.6
23,O=C(NC[C@H](NS(=O)(=O)c1cccc2ccccc12)C(=O)O)C1=NOC(CCCCNc2ncc[nH]2)C1 (stereo not given in full),51
24,Cc1cc(C)c(S(=O)(=O)N[C@@H](CNC(=O)C2=NOC(CCCc3c[nH]c(N)n3)C2)C(=O)O)c(C)c1 (stereo not given in full),46
25,O=C(NC[C@H](NS(=O)(=O)c1cccc2ccccc12)C(=O)O)C1=NOC(CCCCNc2ccccn2)C1 (stereo not given in full),160
26,Cc1cc(C)c(S(=O)(=O)N[C@@H](CNC(=O)C2=NOC(CCCCNc3cc4ccccc4cn3)C2)C(=O)O)c(C)c1 (stereo not given in full),> 1000
27,Cc1cc(C)c(S(=O)(=O)N[C@@H](CNC(=O)C2=NOC(CCCCNC3=NCCN3)C2)C(=O)O)c(C)c1 (stereo not given in full),62
28,CC(C)c1ccc(S(=O)(=O)N[C@@H](CNC(=O)C2=NOC(CCCCNc3ccccn3)C2)C(=O)O)cc1 (stereo not given in full),170
29,O=C(NC[C@H](NS(=O)(=O)c1ccccc1)C(=O)O)C1=NOC(CCCCNc2ncc[nH]2)C1 (stereo in doubt; 3cc),10.6
30,O=C(NC[C@H](NS(=O)(=O)c1ccccc1)C(=O)O)C1=NOC(CCCCNc2ncc[nH]2)C1 (stereo in doubt; 3q),66
